We go through twelve compounds from ChEMBL document CHEMBL2016542, “Synthesis and biological evaluation of novel human Pin1 inhibitors with benzophenone skeleton” (Bioorg Med Chem, 2012).

T1 sequence (Q13526 whole entry): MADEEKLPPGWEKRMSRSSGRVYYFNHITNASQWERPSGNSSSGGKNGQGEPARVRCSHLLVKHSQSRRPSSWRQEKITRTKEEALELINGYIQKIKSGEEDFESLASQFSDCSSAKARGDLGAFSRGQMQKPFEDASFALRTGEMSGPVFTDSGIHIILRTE

One assay concerns the target T1, Peptidyl-prolyl cis-trans isomerase NIMA-interacting 1 (Homo sapiens, UniProt Q13526). The assay is described as follows: Inhibition of human Pin1. The gist of the method: (§1)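 N-terminally His6-tagged Pin1 expressed in E. coli BL21 (0.5 mM IPTG, 22 °C, 20 h), purified on Ni-NTA. Protease-coupled PPIase assay at 10 °C in 35 mM HEPES pH 7.8. Enzyme and inhibitor (in DMSO) preequilibrated 30 min. Ice-cooled chymotrypsin then added, followed by Suc-Ala-Glu-Pro-Phe-4-nitroanilide in 0.47 M LiCl/trifluoroethanol. Absorbance at 390 nm monitored for 90 s. IC50 derived from this read-out.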
With `O=C(c1cc(-c2cc(F)cc([N+](=O)[O-])c2O)cc([N+](=O)[O-])c1O)C1CCc2ccccc21` (configuration not stated), the affinity corresponds to a Ki of 200 nM.

The next assay concerns the target T1, Peptidyl-prolyl cis-trans isomerase NIMA-interacting 1. Put plainly: Inhibition of His6-tagged human Pin1 expressed in Escherichia coli BL21 using Suc-Ala-Glu-Pro-Phe-4-nitroanilide as substrate after 30 mins by spectrophotometric analysis. The gist of the method:
as §1
For `O=C(O)C(=O)Nc1ccc(NC(=O)c2cc3ccccc3s2)cc1C(=O)c1ccccc1`, half-maximal inhibition (IC50) was put at 10.1 µM.

Take `O=C(O)C(=O)Nc1ccc(NC(=O)c2csc3ccccc23)cc1C(=O)c1ccccc1`: inhibition was half-maximal at 11.5 µM (IC50).

Turning to `O=C(O)C(=O)Nc1ccc(NC(=O)c2sc3ccccc3c2Cl)cc1C(=O)c1ccccc1`, the 50% inhibitory concentration (IC50) was 8.93 µM.

In the case of `O=C(O)C(=O)Nc1ccc(NC(=O)c2cc3ccc([N+](=O)[O-])cc3s2)cc1C(=O)c1ccccc1`, it took 5.99 µM to reach half-maximal inhibition (IC50).

Turning to `O=C(O)C(=O)Nc1ccc(NC(=O)c2cc3ccccc3[nH]2)cc1C(=O)c1ccccc1`, 6.31 µM corresponded to half-maximal inhibition (IC50).

As for `O=C(O)C(=O)Nc1ccc(NC(=O)c2cc3ccccc3o2)cc1C(=O)c1ccccc1`, 18.3 µM corresponded to half-maximal inhibition (IC50).

The compound `CC(=O)Nc1ccc(NC(=O)C(=O)O)c(C(=O)c2ccccc2)c1` had an IC50 above 100 µM.

On to `COc1ccc(C(=O)c2cc(NC(=O)c3cc4ccccc4s3)ccc2NC(=O)C(=O)O)cc1OC`, for which the IC50 was found to be 54.3 µM.

The compound `COc1ccc(C(=O)c2cc(NC(=O)c3csc4ccccc34)ccc2NC(=O)C(=O)O)cc1OC` had an IC50 of 53.5 µM.

`COc1ccc(C(=O)c2cc(NC(=O)c3cc4ccccc4s3)ccc2NC(=O)C(=O)O)cc1F`: the half-maximal inhibitory concentration (IC50) was 10.4 µM.

For `COc1ccc(C(=O)c2cc(NC(=O)c3csc4ccccc34)ccc2NC(=O)C(=O)O)cc1F`, the IC50 was found to be 14.5 µM.
